Bioassay records from PubChem.
STK33 inh – blocks human STK33 kinase activity | Q9BYT3 | purified STK33, MBP phosphorylation, ADP-Glo luminescence | inhibition, % at 10 µM | 320,000 compounds, 0.073% hits | AID 2661;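 active = inhibition at or above 25%, using the most active replicate where run in duplicate; inactive = inhibition below 25%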
Target sequence (Q9BYT3 whole entry, looked up): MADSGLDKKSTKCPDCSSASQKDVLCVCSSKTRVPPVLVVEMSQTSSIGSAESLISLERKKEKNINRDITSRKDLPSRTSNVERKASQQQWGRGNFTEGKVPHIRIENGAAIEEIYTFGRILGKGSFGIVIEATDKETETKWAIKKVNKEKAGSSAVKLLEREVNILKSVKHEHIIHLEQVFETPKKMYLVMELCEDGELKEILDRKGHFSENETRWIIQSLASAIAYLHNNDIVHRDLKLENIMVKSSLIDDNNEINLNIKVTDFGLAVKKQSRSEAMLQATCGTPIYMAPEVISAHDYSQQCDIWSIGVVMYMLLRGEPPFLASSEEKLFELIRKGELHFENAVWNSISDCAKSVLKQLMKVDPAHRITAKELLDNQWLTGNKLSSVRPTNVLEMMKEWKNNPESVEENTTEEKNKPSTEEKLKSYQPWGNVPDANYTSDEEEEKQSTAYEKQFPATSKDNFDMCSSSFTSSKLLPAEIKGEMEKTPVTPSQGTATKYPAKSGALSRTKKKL
GSK3 alpha inh – inhibitors of human GSK-3 alpha kinase; P49840; ADP-Glo luminescence, 60 min; inhibition, % at 10 µM; 320,000 compounds, 0.1% hits;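 active = more than half of replicates show inhibition above 20%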;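 also: GST-tagged GSK-3 alpha with peptide substrate and 25 µM ATP; 0% = DMSO neutral wells and 100% = GW8510 positive control wells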
MEKK2mut PB1 HTS – signal of MEK5 binding to mutant human MEKK2 PB1 domain; AID 1530; percent response, % at 10 µM; bead flow cytometry, Alexa488-MEK5 binding to MEKK2 mutant; 290,000 compounds, 0.35% hits; in the data active = percent response above about 24%, passing the limit was not always enough
MEKK2wt PB1 HTS – raises or lowers MEK5 binding to wildtype human MEKK2 PB1 domain. Q9Y2U5. bead flow cytometry, Alexa488-MEK5 binding to MEKK2 WT; actives lie on both sides. binding response (% of control), % at 10 µM. 290,000 compounds, 1.1% hits; in the data active = binding response below about 67% or above about 130%
GSK3beta inhib – inhibitors of human GSK3beta kinase; activity score (negative = inhibition), % at 10 µM; GST-GSK3beta kinase, ADP-Glo luminescence, 60 min; hits give low values; 300,000 compounds, 0.038% hits; P49841;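 active = more than half of replicate wells score below -50%, meaning over 50% inhibition versus plate controls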;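 also: 0% = median DMSO wells and -100% = median GW8510 positive control wells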
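Test system: GST-fused GSK3beta enzyme, cell-free | Quantity: 1.6 ng GST-GSK3beta enzyme per well | Reagent: 25 µM ATP with peptide substrate | Schedule: 60 min enzyme reaction, room temperature | Signal: Luminescent ADP-Glo measurement of ADP formed | Read-out basis: Score relative to plate controls | Control set: DMSO and 20 µM GW8510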
MEKK3 PB1 HTS – MEKK3-MEK5 PB1 interaction, increase or decrease. AID 1529. 290,000 compounds, 1.4% hits. bead-based flow cytometry, Alexa488-MEK5 binding to MEKK3; actives lie on both sides; 0 = blocked by unlabeled MEK5, 100 = vehicle. binding response (% of control), % at 10 µM;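 active = binding response more than 3 SD above or below the average of its plate-row segment, actives on both sides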;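 also: Alexa488 bead fluorescence after subtracting the streptavidin-only scavenger bead signal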
MEKK2wt confirm – raises or lowers MEK5 binding to wildtype human MEKK2, retest | shares compounds with MEKK3 PB1 HTS | bead flow cytometry, Alexa488-MEK5 binding to MEKK2 WT; actives lie on both sides | binding response (% of control), % at 10 µM | 5,900 compounds, 2.4% hits | AID 1892; in the data active = binding response below about 16% or above about 210%; inactive = in between
MEKK2mut confirm – signal of MEK5 binding to mutant human MEKK2, retest; bead flow cytometry, Alexa488-MEK5 binding to MEKK2 mutant; shares compounds with MEKK3 PB1 HTS; percent response, % at 10 µM; 5,900 compounds, 2% hits; AID 1893; in the data active = percent response mostly above about 71%, no sharp cut-off; inactive = mostly below about 38%;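 also: higher means compound restores mutant binding toward wildtype level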
MEKK3-MEK5 inh – MEKK3-MEK5 PB1 inhibition, single concentration confirmation. shares compounds with MEKK3 PB1 HTS. bead flow cytometry, Alexa488-MEK5 binding to MEKK3; hits give low values. binding response (% of control), % at 10 µM. 5,900 compounds, 1.8% hits;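 active = binding response below 72% of control, or above a set upper limit, though filed actives all read lower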;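 also: 100% = DMSO only wells and 0% = binding blocked by excess unlabeled MEK5; lower values mean stronger disruption of MEK5 binding to MEKK3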
* hit, by the source's call; [ ] = another dose, or the depositor's remark. Sampled rows, rich in hits. Any-hit rate of the full collection: about 2.1%.

For Cc1ccc(C(=O)NCC(=O)Nc2ncccc2C)s1 the results were STK33 inh -1, GSK3 alpha inh -1 and GSK3beta inhib -2.
Cc1ccc(S(=O)(=O)Oc2ccccc2/C=N/N=C(N)N)cc1 was read as STK33 inh 2, GSK3 alpha inh -1, MEKK2mut PB1 HTS 19, MEKK2wt PB1 HTS 149*, GSK3beta inhib -3, MEKK3 PB1 HTS 115, MEKK2wt confirm 118, MEKK2mut confirm 14 and MEKK3-MEK5 inh 102.
Screening COCCN(C(=O)c1ccccc1F)c1nc(-c2ccc(OC)cc2)cs1 returned STK33 inh 2, GSK3 alpha inh 3, MEKK2mut PB1 HTS -3, MEKK2wt PB1 HTS 96, GSK3beta inhib -3 and MEKK3 PB1 HTS 105.
`CCOC(=O)C(=NC(C)C)NNc1cc(Cl)ccc1Cl` gave STK33 inh 0, GSK3 alpha inh 0, MEKK2mut PB1 HTS 0, MEKK2wt PB1 HTS 104, GSK3beta inhib -1, MEKK3 PB1 HTS 141*, MEKK2wt confirm 100, MEKK2mut confirm -1 and MEKK3-MEK5 inh 100.
CCC(C)c1ccccc1NC(=O)COC(=O)c1ccc(N2CCCC2)c([N+](=O)[O-])c1 (stereo not given) was read as STK33 inh -1, GSK3 alpha inh 0, MEKK2mut PB1 HTS 0, MEKK2wt PB1 HTS 100, GSK3beta inhib -23, MEKK3 PB1 HTS 132*, MEKK2wt confirm 104, MEKK2mut confirm 1 and MEKK3-MEK5 inh 106.
`Cn1c(=O)c(NC2CCCCC2)c2c3c(cccc31)C(=O)c1ccccc1-2` gave MEKK2mut PB1 HTS -20, MEKK2wt PB1 HTS 37*[inhibitor], MEKK3 PB1 HTS 59, MEKK2wt confirm 62, MEKK2mut confirm -15 and MEKK3-MEK5 inh 93.
For CCCCOc1ccc(CONS(=O)(=O)c2ccc(NC(C)=O)cc2)cc1Cl the results were STK33 inh -1, GSK3 alpha inh -2, MEKK2mut PB1 HTS 1, MEKK2wt PB1 HTS 106, GSK3beta inhib -1, MEKK3 PB1 HTS 160*, MEKK2wt confirm 106, MEKK2mut confirm -1 and MEKK3-MEK5 inh 106.
`Cc1cc(-c2cc(C(=O)O)c3ccccc3n2)c(C)s1` gave STK33 inh -1, GSK3 alpha inh -5, MEKK2mut PB1 HTS -1, MEKK2wt PB1 HTS 98, GSK3beta inhib -1 and MEKK3 PB1 HTS 103.
Cn1c(CN2CCN(C(=O)c3ccc(F)cc3)CC2)nc2cc([N+](=O)[O-])ccc21 was read as STK33 inh -1, GSK3 alpha inh 1, MEKK2mut PB1 HTS 1, MEKK2wt PB1 HTS 106, GSK3beta inhib -3, MEKK3 PB1 HTS 147*, MEKK2wt confirm 100, MEKK2mut confirm 0 and MEKK3-MEK5 inh 101.
Screening COc1ccccc1C(=O)Nc1ccc2c(c1)nc(CN1CCN(C(C)=O)CC1)n2C returned STK33 inh 0, GSK3 alpha inh -1, MEKK2mut PB1 HTS -12, MEKK2wt PB1 HTS 68, GSK3beta inhib -1, MEKK3 PB1 HTS 67*[inhibitor], MEKK2wt confirm 106, MEKK2mut confirm 3 and MEKK3-MEK5 inh 104.
For Cc1[nH]c2ccccc2c1/C=C/c1nc2ccccc2c(=O)n1-c1cccc([N+](=O)[O-])c1 the results were STK33 inh 0, GSK3 alpha inh 0, MEKK2mut PB1 HTS -7, MEKK2wt PB1 HTS 90, GSK3beta inhib -1 and MEKK3 PB1 HTS 90.
Screening COc1ccc(-n2cnnc2SCC(=O)Nc2cc(S(=O)(=O)N3CCCCC3)ccc2C)cc1 returned MEKK2mut PB1 HTS 2, MEKK2wt PB1 HTS 111, GSK3beta inhib 1 and MEKK3 PB1 HTS 105.
Screening O=C(CN1CCc2ccccc2C1)Nc1ccc(OC(F)(F)F)cc1 returned STK33 inh -2, GSK3 alpha inh -2, MEKK2mut PB1 HTS -4, MEKK2wt PB1 HTS 93, GSK3beta inhib 1 and MEKK3 PB1 HTS 92.
For CCOC(=O)CCc1c(C)c2ccc(OC3CCCCC3=O)cc2oc1=O (stereo not given) the results were STK33 inh 1, GSK3 alpha inh -2, MEKK2mut PB1 HTS 11, MEKK2wt PB1 HTS 111, GSK3beta inhib 0 and MEKK3 PB1 HTS 108.
`CC1CCN(Cc2ccc(NC(=O)C3CCN(c4nnc(-n5cccc5)s4)CC3)cc2)CC1` gave STK33 inh 0, GSK3 alpha inh -2, MEKK2mut PB1 HTS 78*, MEKK2wt PB1 HTS 231*, GSK3beta inhib -3, MEKK3 PB1 HTS 105, MEKK2wt confirm 186, MEKK2mut confirm 62 and MEKK3-MEK5 inh 108.
CN1CCN(NC(=O)c2cc(S(=O)(=O)Nc3ccc(Cl)cc3)ccc2Cl)CC1 was read as STK33 inh 1, GSK3 alpha inh -2, MEKK2mut PB1 HTS -4, MEKK2wt PB1 HTS 97, GSK3beta inhib 7 and MEKK3 PB1 HTS 92.
CN(C)c1ccc(/C=C/C=C2/SC(=S)N(c3ccccc3)C2=O)cc1 was read as STK33 inh 0, GSK3beta inhib 3, MEKK3 PB1 HTS 0.0*[inhibitor], MEKK2wt confirm 39, MEKK2mut confirm -28 and MEKK3-MEK5 inh 69*.
COc1ccc(C(C(=O)NCc2ccccc2)N(C(=O)c2snc(C(N)=O)c2N)C2CCCC2)cc1O (stereo not given) was read as STK33 inh -1, GSK3 alpha inh 0, MEKK2mut PB1 HTS 4, MEKK2wt PB1 HTS 104, GSK3beta inhib -1 and MEKK3 PB1 HTS 104.
`O=C(OCC(=O)N1CCN(Cc2ccccc2)CC1)c1ccc(Cl)cc1` gave STK33 inh 0, GSK3 alpha inh 1, MEKK2mut PB1 HTS -42, MEKK2wt PB1 HTS 6.0*[inhibitor], GSK3beta inhib -2, MEKK3 PB1 HTS 4.0*[inhibitor], MEKK2wt confirm 99, MEKK2mut confirm -3 and MEKK3-MEK5 inh 98.
For COc1ccc(CSCC(=O)N/N=C/c2ccccc2O)cc1 the results were STK33 inh 0, GSK3 alpha inh -1, MEKK2mut PB1 HTS 1, MEKK2wt PB1 HTS 99, GSK3beta inhib 4 and MEKK3 PB1 HTS 100.
For CCOC(=O)C(NCc1ccco1)(NC(=O)c1ccccc1)C(F)(F)F (stereo not given) the results were STK33 inh -1, GSK3 alpha inh -1, MEKK2mut PB1 HTS 5, MEKK2wt PB1 HTS 130, GSK3beta inhib 1, MEKK3 PB1 HTS 133*, MEKK2wt confirm 108, MEKK2mut confirm 4 and MEKK3-MEK5 inh 106.
